Measurements from PMC10053980 (ACS infectious diseases, 2023).
Like-named read-outs stand apart in the source and are kept apart here.

What was measured:
TM90C2B = test: [3H]-hypoxanthine incorporation assay, cross-resistance panel; type: cell-based, Plasmodium falciparum
in vitro = in vitro ADME; settings: human, microsomes
Dd2 = test: [3H]-hypoxanthine incorporation assay, cross-resistance panel; type: cell-based, Plasmodium falciparum
physchem = type: physicochemical; settings: kinetic from dmso stock
PfD10 attB = test: Asexual blood-stage growth inhibition; type: cell-based; settings: Plasmodium falciparum, read-out: PfD10 attB EC50
Procedure, shortened: (§1)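 Ring-stage parasites (2% hematocrit, 0.5% parasitemia, final DMSO 0.5%) were exposed to a concentration range for 72 h at 37 °C, 5% CO2. Plates were frozen for at least 16 h and thawed, then SYBR Green lysis buffer was added. Fluorescence was read at 485 nm excitation and 535/528 nm emission. DSM265 (0.8–100 nM) served as plate control. EC50 came from four-parameter nonlinear regression, in technical triplicates with at least 3 biological replicates.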

[1] = system: P. falciparum Dd2 (PfDd2, parent); test: Asexual blood-stage growth inhibition; type: cell-based; settings: Plasmodium falciparum
[2] = system: PfCARL^L1073I C2 clone beta (Polδ mutant); test: Asexual blood-stage EC50; type: cell-based, Plasmodium falciparum; settings: for EC50: Plasmodium falciparum
[3] = system: PfACT^Q116K (S)-SW703-resistant Dd2 clone; test: Asexual blood-stage EC50; type: cell-based, Plasmodium falciparum; settings: for EC50: Plasmodium falciparum
Procedure, shortened: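 Cloned resistant parasites were exposed to test compound or KAF156 over a concentration range for 72 h at 37 °C (2% hematocrit, 0.5% parasitemia, 0.5% DMSO). Freeze–thaw was followed by SYBR Green lysis and fluorescence at 485/535 or 528 nm. EC50 was fitted by four-parameter regression. Fold shift is relative to the Dd2 parent. Technical triplicates, at least three independent experiments.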

Dd2-Polδ (parent) = test: Asexual blood-stage EC50; type: cell-based; settings: Plasmodium falciparum, DD2, read-out: (S)-SW703 EC50
Procedure, shortened: as §1

[4] = system: P. falciparum 3D7 (Pf3D7); test: Asexual blood-stage growth inhibition; type: cell-based; settings: Plasmodium falciparum, 3D7, 72 h, read-out: Pf3D7 EC50
RF12 (PH-1263-C) = test: [3H]-hypoxanthine incorporation assay, cross-resistance panel; type: cell-based, Plasmodium falciparum
HepG2 cytotoxicity = type: cell-based; settings: human, HepG2 cells
Procedure, shortened: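 HepG2 cells (600 per well) in EMEM with 5% heat-inactivated FBS and 2 mM glutamine received test compound and were incubated 72 h at 37 °C, 5% CO2. Viability was read by CellTiter Glo (intracellular ATP). CD437 and methotrexate served as positive controls. Two biological runs, each in technical triplicate.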

[5] = system: P. berghei liver stage (Pb-Luc sporozoites); test: Liver stage activity assay; type: cell-based; settings: Plasmodium berghei, read-out: Liver-stage EC50
[6] = system: P. falciparum strain NF54 stage V gametocytes, female gametes; test: Dual gamete formation assay; type: cell-based; settings: Plasmodium falciparum, NF54, read-out: Inhibition of female gamete formation
7G8 = test: [3H]-hypoxanthine incorporation assay, cross-resistance panel; type: cell-based, Plasmodium falciparum
[7] = system: PfCARL^L830I (S)-SW703-resistant Dd2 clones; test: Asexual blood-stage EC50; type: cell-based, Plasmodium falciparum
[8] = system: P. falciparum strain NF54 stage V gametocytes, male gametes; test: Dual gamete formation assay; type: cell-based, Plasmodium falciparum; settings: 1 μM, 48 h
NF54 = test: [3H]-hypoxanthine incorporation assay, cross-resistance panel; type: cell-based; settings: Plasmodium falciparum, NF54, read-out: (S)-SW703 EC50
[9] = system: PfPI4K^S743T (MMV390048-resistant); test: as above; type: cell-based, Plasmodium falciparum
[10] = system: PfeEF2^Y186N (DDD107498-resistant); test: as above; type: cell-based, Plasmodium falciparum
PfD10 attB + yDHODH = test: Asexual blood-stage growth inhibition; type: cell-based, Plasmodium falciparum; settings: Saccharomyces cerevisiae, read-out: PfD10 attB + yDHODH EC50
Procedure, shortened: as §1

[11] = system: P. falciparum strain 3D7A; test: Two color flow cytometry rate of kill assay; type: cell-based, Plasmodium falciparum; settings: 0, 24 or 48 h exposure at 10X EC50; compared with chloroquine and artesunate
K1 = test: [3H]-hypoxanthine incorporation assay, cross-resistance panel; type: cell-based, Plasmodium falciparum
[12] = system: PfDHODH (DSM265-resistant); test: [3H]-hypoxanthine incorporation assay, cross-resistance panel; type: cell-based, Plasmodium falciparum
Procedure, shortened: (§2)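 Cross-resistance was measured by a modified [3H]-hypoxanthine incorporation assay. Fold differences for lab-generated resistant lines are relative to the Dd2 parent. Values are means from two independent experiments.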

[13] = system: PfCytB^I22L (ELQ300-resistant); test: [3H]-hypoxanthine incorporation assay, cross-resistance panel; type: cell-based, Plasmodium falciparum
[14] = system: PfCARL^Q821H (S)-SW703-resistant Dd2 clones; test: Asexual blood-stage EC50; type: cell-based, Plasmodium falciparum
[15] = system: PfCARL^S1057T (S)-SW703-resistant Dd2 clones; test: Asexual blood-stage EC50; type: cell-based, Plasmodium falciparum
[16] = system: PfCARL^I1139K (KAF156-selected); test: [3H]-hypoxanthine incorporation assay, cross-resistance panel; type: cell-based, Plasmodium falciparum; settings: PfCARL^I1139K relative to parent line Dd2
Procedure, shortened: as §2

[17] = system: PfACT^S242* CRISPR mutant; settings: cited from earlier work
PfCARL L1073Q mutants = settings: cited from earlier work
[18] = Flask 4 clone F2, PfACT^Q116K, vs Dd2 parent
[19] = Plasmodium falciparum, read-out: (S)-SW703 EC50
[20] = Flask 1 clone B4, PfCARL^L830I, vs Dd2 parent
[21] = Flask 2 clone F3, PfCARL^Q821H, vs Dd2 parent
[22] = Flask 3 clone D11, PfCARL^S1057T, vs Dd2 parent

## Cc1cccc(C)c1CC1CN(C(=O)[C@@H](N)Cc2ccc(O)cc2)C1 [(S)-SW703, (S)-2-amino-1-(3-(2,6-dimethylbenzyl)azetidin-1-yl)-3-(4-hydroxyphenyl)propan-1-one]
TM90C2B; Plasmodium falciparum, TM90C2B, read-out: (S)-SW703 EC50
  EC50: 370 ± 41 nM
TM90C2B; TM90C2B relative to NF54
  (S)-SW703 EC50 fold shift: 1.1 fold
In vitro
  microsomal CLint: 197 µL/min/mg
Dd2; Dd2 relative to NF54
  (S)-SW703 EC50 fold shift: 0.88 fold
Dd2; Plasmodium falciparum, DD2, read-out: (S)-SW703 EC50
  EC50: 300 ± 31 nM
physchem; pH 2, simulated gastric fluid
  solubility: > 34 µg/mL
physchem; pH 6.5, aqueous buffer
  solubility: > 34 µg/mL
PfD10 attB
  EC50: 1500 nM
[1]; DD2, 72 h, read-out: PfDd2 EC50
  EC50: 810 ± 150 nM
[2]; C2 clone beta, PfCARL^L1073I, vs Dd2-Polδ parent
  (S)-SW703 EC50 fold shift: 9.5 fold
[2]; read-out: (S)-SW703 EC50
  EC50: 8800 ± 1200 nM
[3]; [18]
  (S)-SW703 EC50 fold shift: 2.3 fold
[3]; DD2, read-out: (S)-SW703 EC50
  EC50: 1900 ± 240 nM
Dd2-Polδ (parent)
  EC50: 930 ± 110 nM
[4]
  EC50: 780 ± 92 nM
RF12 (PH-1263-C); [19]
  EC50: 370 ± 10 nM
RF12 (PH-1263-C); RF12 relative to NF54
  (S)-SW703 EC50 fold shift: 1.1 fold
HepG2 cytotoxicity
  CC50 at 72 h: > 50000 nM
[5]
  EC50: 570 ± 210 nM
[6]
  inhibition at 1 µM: 1.2 ± 1.7%
7G8; 7G8 relative to NF54
  (S)-SW703 EC50 fold shift: 1.2 fold
7G8; [19]
  EC50: 410 ± 32 nM
[7]; [20]
  (S)-SW703 EC50 fold shift: 31 fold
[7]; Flask 1 clone F9, PfCARL^L830I, vs Dd2 parent
  (S)-SW703 EC50 fold shift: 31 fold
[7]; Flask 2 clone C5, PfCARL^L830I, vs Dd2 parent
  (S)-SW703 EC50 fold shift: 32 fold
[7]; Flask 2 clone E8, PfCARL^L830I, vs Dd2 parent
  (S)-SW703 EC50 fold shift: 27 fold
[8]
  Inhibition of male gamete formation: 18.3%
NF54
  EC50: 340 ± 36 nM
[9]; PfPI4K^S743T relative to parent line Dd2
  (S)-SW703 EC50 fold shift: 0.97 fold
[9]; {}
  EC50: 290 ± 42 nM
[10]; PfeEF2^Y186N relative to parent line Dd2
  (S)-SW703 EC50 fold shift: 0.91 fold
[10]; {}
  EC50: 270 ± 25 nM
PfD10 attB + yDHODH
  EC50: 1300 nM
[11]
  Rate of kill (killing kinetics): fast-killing mechanism
K1; K1 relative to NF54
  (S)-SW703 EC50 fold shift: 1.0 fold
K1; [19]
  EC50: 350 ± 39 nM
[12]; PfDHODH relative to parent line Dd2
  (S)-SW703 EC50 fold shift: 0.95 fold
[12]; Plasmodium falciparum, DSM265, read-out: (S)-SW703 EC50
  EC50: 290 ± 9 nM
[13]; PfCytB^I22L relative to parent line Dd2
  (S)-SW703 EC50 fold shift: 0.75 fold
[13]; {}
  EC50: 230 ± 46 nM
[14]; [21]
  (S)-SW703 EC50 fold shift: 52 fold
[14]; Flask 3 clone D7, PfCARL^Q821H, vs Dd2 parent
  (S)-SW703 EC50 fold shift: 60 fold
[15]; Flask 1 clone G3, PfCARL^S1057T, vs Dd2 parent
  (S)-SW703 EC50 fold shift: 12 fold
[15]; [22]
  (S)-SW703 EC50 fold shift: 15 fold
[15]; Flask 3 clone G5, PfCARL^S1057T, vs Dd2 parent
  (S)-SW703 EC50 fold shift: 16 fold
[15]; Flask 4 clone D4, PfCARL^S1057T, vs Dd2 parent
  (S)-SW703 EC50 fold shift: 12 fold
[15]; Flask 4 clone G3, PfCARL^S1057T, vs Dd2 parent
  (S)-SW703 EC50 fold shift: 14 fold
[16]
  (S)-SW703 EC50 fold shift: > 16.6 fold

## CC1(C)c2nc(-c3ccc(F)cc3)c(Nc3ccc(Cl)cc3)n2CCN1C(=O)CN [GNF179]
[17]
  resistance conferred by PfACT^S242* CRISPR mutant: high-level resistance
PfCARL L1073Q mutants
  resistance conferred by PfCARL L1073Q: did not confer resistance
[14]; cross-resistance of (S)-SW703-resistant clones
  fold resistance of parasites bearing PfCARL^Q821H mutations: about 5 fold

## CC1(C)c2nc(-c3ccc(F)cc3)c(Nc3ccc(F)cc3)n2CCN1C(=O)CN [KAF156, reference compound]
[17]
  resistance conferred by PfACT^S242* CRISPR mutant: high-level resistance
[1]; DD2, read-out: KAF156 EC50
  EC50: 12 ± 1.7 nM
[2]; read-out: KAF156 EC50
  EC50: 16 ± 2.7 nM
[3]; [18]
  KAF156 EC50 fold shift: 1.8 fold
[3]; DD2, read-out: KAF156 EC50
  EC50: 22 ± 4.5 nM
PfCARL L1073Q mutants
  resistance conferred by PfCARL L1073Q: did not confer resistance
[7]; [20]
  KAF156 EC50 fold shift: 1.8 fold
[7]; Plasmodium falciparum, DD2, read-out: KAF156 EC50, Flask 1 clone B4, PfCARL^L830I
  EC50: 22 ± 3.4 nM
[14]; [21]
  KAF156 EC50 fold shift: 4.7 fold
[14]; Plasmodium falciparum, DD2, read-out: KAF156 EC50, Flask 2 clone F3, PfCARL^Q821H
  EC50: 57 ± 6.6 nM
[15]; [22]
  KAF156 EC50 fold shift: 1.5 fold
[15]; Plasmodium falciparum, DD2, read-out: KAF156 EC50, Flask 3 clone D11, PfCARL^S1057T
  EC50: 18 ± 1.8 nM
